Source: PubChem
PERK inhibitor = block of dimerizer-induced PERK translation repression, primary screen, PERK inhibitor project, CHO PERK-DD cells, SEAP luminescence, HTS; inhibition, % at 5.6 µM; hit rate 0.17% among 220,000; AID 1416, 2008; CHO PERK-DD fusion, SEAP luminescence translation reporter; Eukaryotic translation initiation factor 2-alpha kinase 3 (Homo sapiens), Q9NZJ5;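 active = inhibition above the mean inhibition of all tested compounds plus 3 SD, set separately per screening campaign, cut at about 2.9% in these data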;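 also: PERK kinase domain activated by AP20187 dimerizer at 100 nM; 0% = DMSO with dimerizer and 100% = rapamycin at 8.4 µM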
Insulin prom inh = inhibitors of insulin promoter-driven GFP, primary screen, imaging, TRM-6 cells (human fetal islet line), eGFP reporter, cell count | reporter expression induced with tamoxifen | inhibition, % at 2 µM | hit rate 0.9% among 130,000;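 active = inhibition above the mean plus 3 SD, with well images judged a real hit on visual review, cut at about 60% in these data, passing the limit was not always enough; inconclusive = inhibition over the cutoff but images rejected on review; inactive = inhibition not above the cutoff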
Autophagy HCS = autophagy modulators in MEF cells, primary screen, imaging, high-content, MEF GFP-LC3 | MEF GFP-LC3 puncta imaging; test concentration mostly 10 µM | AID 463193, 2010 | hit rate 0.98% among 190,000 | calls only at 10 µM (by protocol);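 active = percentage of spot-positive cells more than 3 SD above its plate mean, without a fluorescence outlier flag or 80% toxicity; inconclusive = no clear call, values can overlap the other calls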;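 also: spot-positive cell cutoff set from DMSO-treated cells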
Insulin prom up = insulin promoter activators in MIN6 cells, imaging, high-content screening, mouse beta cells; MIN6 insulin promoter-GFP reporter; active compounds read high; z-score at 5 µM; hit rate 0.3% among 190,000; AID 1625, 2009;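 active = z-score above 3 at 5 µM with at least 500 cells counted in the well; inconclusive = wells under 500 cells, flagged as cytotoxic or low count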
Dynein transport = inhibitors of GR-EGFP nuclear translocation, primary screen, dynein cargo transport inhibitor project, imaging, high-content, 3617.4 mouse cells; test concentration mostly 20 µM; stimulated with dexamethasone, 1 µM; active compounds read low; z-score, hits read low; hit rate 0.47% among 220,000;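 active = plate z-score of nuclear minus cytoplasmic receptor signal below a set negative limit, without overly bright fluorescence or cell loss, cut at about -3.5 in these data, passing the limit was not always enough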;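 also: z-score of nuclear minus cytoplasmic ring GR-EGFP intensity difference per well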
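medium = tetracycline-free induction medium containing charcoal-stripped FBS | also added = 1.0 µM final dexamethasone stimulus | schedule = 48 h induction, 1 h compound, 30 min dex at 37 °C | technique = fixed, Hoechst-stained cells imaged at 10x for EGFP | measure = GR-EGFP nuclear translocation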
Dynein confirm = dynein cargo transport inhibitors, GR-EGFP translocation, confirmation, imaging, high-content imaging, GR-EGFP cells. shares compounds with Dynein transport. 3617.4 GR-EGFP nuclear translocation imaging, dexamethasone-induced. calls only at 20 µM. hit rate 69% among 1,000. AID 463116, 2010;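 active = inhibition of receptor movement into the nucleus at or above a set limit in both runs, with normal cell brightness and cell count; inconclusive = limit reached in only one run, brightness and count normal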;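 also: dexamethasone at 1 µM final in well for 30 min; nuclear minus cytoplasmic GR-EGFP mean intensity difference in channel 2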
* hit, by the source's call; i = inactive; ? = inconclusive; . = no result given; + = active, no number. Most compounds without a hit are left out; they make up all but 2.1% or so of the library.

SMILES	PERK inhibitor	Insulin prom inh	Autophagy HCS	Insulin prom up	Dynein transport	Dynein confirm
N#Cc1ccccc1S(=O)(=O)N1CCN(c2cnccn2)CC1	1	.	i	0.07	1.2	.
O=C(Cc1cccs1)Nc1nc(-c2ccc(F)cc2F)cs1	0	33	i	0.82	-3.5*	i
Cc1ccc(C(=O)OCC(=O)NC2CCCCC2)s1	0	.	i	-0.47	-0.044	.
O=C1/C(=C/c2ccccc2[N+](=O)[O-])COc2ccccc21	1	.	i	0.55	-5.7*	+
Nc1nc2ccc(S(=O)(=O)N3CCCCC3)cc2s1	2	.	i	-0.09	-4.1*	i
CCC(=O)OCCNc1cc(Sc2nccn2C)c2nonc2c1[N+](=O)[O-]	0	-70	i	0.42	-4.8*	?
O=C1NN(c2ccccc2)C(=O)/C1=C\c1cccc(OC(=O)c2cccs2)c1	0	14	i	1.1	-3.3	.
Cc1nc2sc(C(=O)Nc3ccccc3)c(N)c2c(C)c1[N+](=O)[O-]	0	-36	i	-1.1	0.18	.
N#CCOc1nc(N2CCCCC2)nc(N2CCCCC2)n1	-2	.	i	-0.56	0.22	.
C=CCOC(=O)Nc1c(C(=O)OC)[nH]c2ccc(Cl)cc12	-1	.	i	1.5	-0.23	.
Cc1[nH]c2ccccc2c1/C=N/Nc1ccc([N+](=O)[O-])cc1S(=O)(=O)Nc1ccc(Cl)cc1	0	-127	+	.	-5.3	i
S=C(c1ccc2c(c1)OCO2)N1CCCC1	1	-56	i	0.74	-0.49	.
COc1cc(OC)c2c(O)c3c(c(-c4c5c(c(O)c6c(OC)cc(OC)cc46)CO[C@@H](C)[C@H]5O)c2c1)[C@H](O)[C@H](C)OC3	0	.	i	0.09	-4.5*	+
COc1cccc(/C=C/C(=O)c2cccc([N+](=O)[O-])c2)c1OC	0	.	+	0.04	-5.3*	+
CCCC(=O)OCCNc1cc(Sc2nc3ccccc3[nH]2)c2nonc2c1[N+](=O)[O-]	0	-60	i	-0.02	-3.4	.
O=C(c1ccc(F)cc1)N1CCCCC(S(=O)(=O)c2ccccc2)C1=O (stereo not given)	1	-119	i	0.59	1.2	.
Cc1cc(N=Cc2c(O)n(-c3ccc4c(c3)OCO4)c(=O)c3ccccc23)ccn1	-1	.	i	0.66	0.16	.
COc1ccc(S(=O)(=O)N(CC(=O)NCC2CCCO2)c2ccc(F)cc2)cc1OC (stereo not given)	-1	-24	i	-0.52	-0.6	.
COC(=O)C1=C(C)N(Cc2ccc(C)cc2)C(=O)/C1=C\c1cc(OC)c(OC)c(OC)c1	-1	.	i	.	-3.5*	+
COc1ccc2c(c1O)-c1ccccc1CCN(C)C2	0	.	i	-0.45	0.5	.
O=C(CSC1CC(=O)N(c2ccc(C(=O)O)cc2)C1=O)Nc1ccc(Cl)cc1 (stereo not given)	1	.	i	1.1	0.14	.
CCOC(=O)C1(CCCc2ccccc2)CCN(C(=O)CCOC)CC1	1	.	i	0.7	-0.27	.
O=c1c(Cl)c(Cl)cnn1-c1ccccc1	0	-223	i	-1.9	-4.6*	+
Cc1ccccc1C(=O)c1cccn1CC(=O)NCCC1=CCCCC1	1	-67	i	0.16	2.7	.
N#CC1=C(N)N(c2ccccc2)C(c2cccc([N+](=O)[O-])c2)C1(C#N)C#N (stereo not given)	-1	-5	i	0.35	-3.7*	+
SMILES	PERK inhibitor	Insulin prom inh	Autophagy HCS	Insulin prom up	Dynein transport	Dynein confirm
Cc1ccc(C2CC(c3ccc(Cl)cc3)=NNC2=O)cc1 (stereo not given)	-1	.	i	0.63	-0.34	.
CC(=O)N1/C(=C/c2ccc(N(C)C)cc2)C(=O)c2ccccc21	0	13	i	-0.6	-5.8*	+
CCN1CNC(=S)N(C(C)c2ccccc2)C1 (stereo not given)	0	21	i	-0.13	1	.
CC(C)CN1C(=O)/C(=C/c2c(N3CCc4ccccc4C3)nc3ccccn3c2=O)SC1=S	-1	.	.	17*	-8.6	i
CN(C(=O)COC(=O)c1nc(-c2ccccc2)n(-c2ccccc2)n1)C1CCS(=O)(=O)C1 (stereo not given)	0	29	i	0.41	-0.49	.
O=[N+]([O-])c1ccc(/C=C/C2=NN(c3ccccc3)C(c3ccco3)C2)o1 (stereo not given)	1	.	+	.	-6.8	+
Cc1ccc(-c2nc3cnccn3c2Nc2ccccc2)o1	.	.	i	-0.9	-3.9*	i
CN(C(=O)COC(=O)c1nc(Cl)c(Cl)c(Cl)c1Cl)C1CCS(=O)(=O)C1 (stereo not given)	0	.	i	-0.39	-4.6*	+
NC(=O)NNc1ncc(C(F)(F)F)cc1Cl	0	-18	i	-0.3	-0.41	.
O=C(Cn1ncc(Cl)c(Cl)c1=O)N1CCN(Cc2ccccc2)CC1	1	i	i	-4.7	-5*	+
CC(=O)NC1=NN(C(C)=O)C(c2sccc2C)S1 (stereo not given)	1	38	i	-0.58	0.58	.
CNC(=O)C1CC(=O)N(CCc2ccc(OC)c(OC)c2)C(=Nc2ccc(F)cc2)S1 (stereo not given)	0	.	i	-0.39	-0.55	.
COC(=O)c1scc(C)c1NC(=O)/C=C/C(=O)O	0	.	.	-0.45	-3.8*	i
COc1ccc(/C=C/C(=O)c2cc(Br)ccc2O)cc1OC	0	.	i	-1.2	-0.37	.
N#CC1(C#N)C(c2ccccc2)OC23CCCCC2C1(C#N)C(=N)O3 (stereo not given)	1	20	i	-0.28	-4.2*	+
COCCn1c(=NC(=O)/C=C/c2ccccc2)sc2cc(NC(C)=O)ccc21	0	.	i	0.71	-0.41	.
Cc1nc(-c2ccccc2)sc1C1(C)CC(c2ccc(OC(F)(F)F)cc2)=NO1 (stereo not given)	.	.	.	-0.39	0.88	.
COc1ccc(C(=O)/C=C/c2ccc(OC(=O)c3cc(OC)c(OC)c(OC)c3)cc2)cc1	-1	-8	i	1.1	-0.43	.
Nc1cccc2c1C(=O)N(C(=O)/C=C/c1cccc(Br)c1)C2=O	2	.	.	0.49	-4.9*	+
COC(=O)c1cc(=O)n(-c2ccccc2)c(=Nc2ccccc2)s1	0	5	i	-1.5	-3.9*	+
N=c1oc2c3c4c(cc2cc1C(=O)Nc1ccccc1)CCCN4CCC3	0	i	i	.	-4.6*	+
